From ChEMBL document CHEMBL4402565, “α-Ketoamides as Broad-Spectrum Inhibitors of Coronavirus and Enterovirus Replication: Structure-Based Design, Synthesis, and Activity Assessment” (J Med Chem, 2020)

Key:
[1] = Inhibition of Enterovirus A71 protease 3C using DabcylKEALFQ-GPPQF-E(Edans)-NH2 as substrate incubated for 10 mins by fluorospectrometry
How it was run: (§1)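 FRET cleavage assay in 20 mM Tris-HCl, 100 mM NaCl, 1 mM EDTA, 1 mM DTT, pH 7.3. Final enzyme 2 μM for CVB3 3Cpro or 3 μM for EV-A71 3Cpro, preincubated with inhibitor (0–100 μM) for 10 min at 37 °C. Reaction started with 20 μM final Dabcyl-KEALFQ↓GPPQF-E(Edans)-NH₂. Edans dequenching read at ex 360/em 460 nm. Triplicate, mean ± SD.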

[2] = system: Enterovirus A71; assay: Antiviral activity against Enterovirus A71 infected in HuH7 cells expressing T7 RNA polymerase assessed as reduction in viral RNA replication incubated for 24 hrs by luciferase reporter gene assay; assay type: functional, organism-based; conditions: Enterovirus A, Huh-7, 24 h
How it was run: (§2)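 Huh-T7 cells (DMEM, 2 mM glutamine, penicillin/streptomycin, 10% FCS growth or 2% maintenance, G-418 400 μg·mL⁻¹) transfected with enteroviral replicon. Compound added in growth medium at 40 μM for screening or 0, 1.25, 2.5, 5, 10, 20, 40 μM for EC50. After 24 h, cells lysed and luciferase activity read. Triplicate or quadruplicate, mean ± SD.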

[3] = Inhibition of […] protease 3C using DabcylKEALFQ-GPPQF-E(Edans)-NH2 as substrate incubated for 10 mins by fluorospectrometry; design: species or system Coxsackievirus; how it was run: as §1
[4] = Inhibition of human coronavirus NL63 M protease using Dabcyl-KTSAVLQ-SGFRKM-E(Edans)-NH2 as substrate incubated for 10 mins by fluorospectrometry
How it was run: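 0.5 μM final HCoV-NL63 Mpro preincubated 10 min at 37 °C with inhibitor (0–100 μM) in pH 7.3 Tris buffer (100 mM NaCl, 1 mM EDTA, 1 mM DTT). Cleavage of 20 μM Dabcyl-KTSAVLQ↓SGFRKM-E(Edans)-NH₂ followed by fluorescence at 460 nm with 360 nm excitation. IC50 from triplicate measurements, mean ± SD.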

[5] = Antiviral activity against […] infected in HuH7 cells expressing T7 RNA polymerase assessed as reduction in viral RNA replication incubated for 24 hrs by luciferase reporter gene assay; assay type: functional, organism-based; conditions: B3, Huh-7, 24 h; how it was run: as §2
[6] = Therapeutic index, ratio of CC50 for human HeLa Rh cells to EC50 for Human rhinovirus 14 infected in human HeLa Rh cells; assay type: toxicity, cell-based; conditions: read-out: Ratio CC50/EC50
[7] = Antiviral activity against […] infected in HuH7 cells expressing T7 RNA polymerase assessed as reduction in virus-induced cytopathic effect incubated for 2 days by non-radioactive cell proliferation assay; assay type: functional, organism-based; conditions: B3, Huh-7, 48 h
[8] = Cytotoxicity against human HeLa Rh cells assessed as reduction in cell viability incubated for 3 days by MTS assay; assay type: cell-based
[9] = system: rhinovirus A2; assay: Antiviral activity against Human rhinovirus 2 infected in HeLa Rh cells assessed as reduction in virus-induced cytopathic effect incubated for 3 days by MTS assay; assay type: functional, organism-based; conditions: Rhinovirus A, 72 h
How it was run: (§3)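 CPE reduction assay. RD (EV-A71) or HeLa Rh (EV-D68, HRV) cells seeded 24 h earlier in medium with 2% FCS; HRV2/HRV14 medium contained 30 mM MgCl₂. Serial compound dilutions added with virus. At 3 days post infection, 5% MTS added for 1 h at 37 °C and OD498 read. EC50 taken as 50% protection versus controls by logarithmic interpolation; morphology also checked microscopically.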

[10] = Therapeutic index, ratio of CC50 for human HeLa Rh cells to EC50 for Enterovirus D68 infected in human HeLa Rh cells; assay type: toxicity, cell-based; conditions: read-out: Ratio CC50/EC50
[11] = system: Middle East respiratory syndrome-related coronavirus; assay: Antiviral activity against Middle East respiratory syndrome coronavirus infected in HuH7 cells expressing T7 RNA polymerase assessed as reduction in virus-induced cytopathic effect incubated for 2 days by non-radioactive cell proliferation assay; assay type: functional, organism-based; conditions: Huh-7, 48 h
[12] = system: Middle East respiratory syndrome-related coronavirus; assay: Antiviral activity against Middle East respiratory syndrome coronavirus infected in Vero cells assessed as reduction in virus-induced cytopathic effect incubated for 3 days by non-radioactive cell proliferation assay; assay type: functional, organism-based; conditions: 72 h
[13] = Therapeutic index, ratio of CC50 for human HeLa Rh cells to EC50 for Human rhinovirus 2 infected in human HeLa Rh cells; assay type: toxicity, cell-based; conditions: read-out: Ratio CC50/EC50
[14] = Inhibition of SARS coronavirus M protease using Dabcyl-KTSAVLQ-SGFRKM-E(Edans)-NH2 as substrate incubated for 10 mins by fluorospectrometry; design: species or system Severe acute respiratory syndrome-related coronavirus
How it was run: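 FRET cleavage assay with 0.5 µM recombinant SARS-CoV Mpro (authentic termini) in 20 mM Tris-HCl, 100 mM NaCl, 1 mM EDTA, 1 mM DTT, pH 7.3. Enzyme was preincubated with inhibitor (0–100 µM) for 10 min at 37 °C, then 20 µM final substrate was added. Fluorescence was read at ex 360/em 460 nm. Triplicate, mean ± SD; IC50 from curve fitting.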

[15] = system: SARS-CoV; assay: Antiviral activity against SARS coronavirus infected in Vero E6 cells assessed as reduction in virus-induced cytopathic effect incubated for 2 days by non-radioactive cell proliferation assay; assay type: functional, organism-based; conditions: Severe acute respiratory syndrome-related coronavirus, Vero C1008, 48 h
[16] = system: rhinovirus B14; assay: Antiviral activity against Human rhinovirus 14 infected in HeLa Rh cells assessed as reduction in virus-induced cytopathic effect incubated for 3 days by MTS assay; assay type: functional, organism-based; conditions: Rhinovirus B, 72 h; how it was run: as §3
[17] = system: SARS-CoV; assay: Antiviral activity against SARS coronavirus infected in HuH7 cells expressing T7 RNA polymerase assessed as reduction in viral RNA replication incubated for 24 hrs by luciferase reporter gene assay; assay type: functional, organism-based; conditions: Severe acute respiratory syndrome-related coronavirus, Huh-7, 24 h
How it was run: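 SARS-CoV replicon (DNA-launched, Renilla luciferase reporter) was transfected into Huh-T7 cells at 80–90% confluency. Compound at 0, 1.25, 2.5, 5, 10, 20 or 40 µM in growth medium was added after transfection. At 24 h, cells were lysed and luciferase activity measured. Runs were in triplicate or quadruplicate, reported as mean ± SD.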

[18] = Cytotoxicity against human RD cells assessed as reduction in cell viability incubated for 3 days by MTS assay; assay type: cell-based
[19] = Cytotoxicity against human HuH7 cells expressing T7 RNA polymerase assessed as reduction in cell viability incubated for 2 days by non-radioactive cell proliferation assay; assay type: cell-based, Huh-7
[20] = system: Enterovirus A71; assay: Antiviral activity against Enterovirus A71 infected in RD cells assessed as reduction in virus-induced cytopathic effect incubated for 3 days by MTS assay; assay type: functional, organism-based; conditions: Enterovirus A, 72 h; how it was run: as §3
[21] = system: Human coronavirus 229E; assay: Antiviral activity against Human coronavirus 229E infected in HuH7 cells expressing T7 RNA polymerase assessed as reduction in virus-induced cytopathic effect incubated for 48 hrs by Alamar blue based assay; assay type: functional, organism-based; conditions: Huh-7, 48 h
[22] = system: enterovirus D68; assay: Antiviral activity against Enterovirus D68 infected in HeLa Rh cells assessed as reduction in virus-induced cytopathic effect incubated for 3 days by MTS assay; assay type: functional, organism-based; conditions: Enterovirus D, 72 h; how it was run: as §3

## O=C(/C=C/c1ccccc1)N[C@@H](Cc1ccc(F)cc1)C(=O)N[C@@H](C[C@@H]1CCNC1=O)C(=O)C(=O)NCc1ccccc1
[1]
  IC50: 2.32 µM
[2]
  EC50: > 20 µM
[3]
  IC50: 8.69 µM
[4]
  IC50: > 50 µM

## O=C(/C=C/c1ccccc1)N[C@@H](CC1CCC1)C(=O)N[C@@H](C[C@@H]1CCNC1=O)C(=O)C(=O)NCc1ccccc1
[1]
  IC50: 10.8 µM
[5]
  EC50: 4.3 µM
[6]
  selectivity ratio: > 15
[7]
  EC50: 10.4 µM
[8]
  CC50 at 72 h: 65 µM
[9]
  EC50: 3.7 µM
[10]
  selectivity ratio: > 15
[11]
  EC50: 20 nM
[2]
  EC50: 20 µM
[12]
  EC50: 9.8 µM
[13]
  selectivity ratio: > 15
[3]
  IC50: 4.78 µM
[14]
  IC50: 1440 nM
[15]
  EC50: 7 µM
[16]
  EC50: 4.2 µM
[17]
  EC50: 6.7 µM
[4]
  IC50: 3.43 µM
[18]
  CC50 at 72 h: 100 µM
[19]
  CC50 at 48 h: 124 µM
[20]
  EC50: 41 µM

## O=C(/C=C/c1ccccc1)N[C@@H](CC1CCCC1)C(=O)N[C@@H](C[C@@H]1CCNC1=O)C(=O)C(=O)NCc1ccccc1
[1]
  IC50: 4.73 µM
[5]
  EC50: 5.1 µM
[7]
  EC50: 8.1 µM
[8]
  CC50 at 72 h: 33.2 µM
[9]
  EC50: 0.51 µM
[11]
  EC50: 7 nM
[2]
  EC50: 8.9 µM
[12]
  EC50: 11.1 µM
[3]
  IC50: 1.93 µM
[14]
  IC50: 1270 nM
[15]
  EC50: 4.9 µM
[16]
  EC50: 0.42 µM
[17]
  EC50: 3.6 µM
[4]
  IC50: 5.41 µM
[18]
  CC50 at 72 h: 30.8 µM
[21]
  EC50: 2500 nM
[19]
  CC50 at 48 h: 47.5 µM
[20]
  EC50: 4.2 µM

## CC(C)(C)OC(=O)N[C@@H](C[C@@H]1CCNC1=O)C(=O)C(=O)NCc1ccccc1
[1]
  IC50: > 50 µM
[5]
  EC50: > 10 µM
[2]
  EC50: > 10 µM
[3]
  IC50: > 50 µM
[17]
  EC50: > 40 µM
[4]
  IC50: > 50 µM

## C#CC[C@H](NC(=O)/C=C/c1ccccc1)C(=O)N[C@@H](C[C@@H]1CCNC1=O)C(=O)C(=O)NCc1ccccc1
[1]
  IC50: 8.5 µM
[3]
  IC50: 8.93 µM
[14]
  IC50: 10700 nM
[17]
  EC50: > 20 µM
[4]
  IC50: 17.4 µM

## O=C(/C=C/c1ccccc1)N[C@@H](CC1CC1)C(=O)N[C@@H](C[C@@H]1CCNC1=O)C(=O)C(=O)NCc1ccccc1
[1]
  IC50: 18.5 µM
[5]
  EC50: 18 µM
[7]
  EC50: 10.4 µM
[8]
  CC50 at 72 h: 103 µM
[9]
  EC50: 3.8 µM
[11]
  EC50: 80 nM
[2]
  EC50: > 20 µM
[12]
  EC50: 10.9 µM
[3]
  IC50: 4.25 µM
[14]
  IC50: 240 nM
[15]
  EC50: 18.4 µM
[16]
  EC50: 5.5 µM
[17]
  EC50: 1.9 µM
[4]
  IC50: 1.37 µM
[18]
  CC50 at 72 h: 106 µM
[21]
  EC50: 1300 nM
[19]
  CC50 at 48 h: > 189 µM
[20]
  EC50: 46 µM

## O=C(/C=C/c1ccccc1)N[C@H](C(=O)N[C@@H](C[C@@H]1CCNC1=O)C(=O)C(=O)NCc1ccccc1)C1CC1
[1]
  IC50: > 30 µM
[3]
  IC50: 15.4 µM
[14]
  IC50: 6270 nM
[4]
  IC50: 11.5 µM

## CCCC[C@H](NC(=O)/C=C/c1ccccc1)C(=O)N[C@@H](C[C@@H]1CCNC1=O)C(=O)C(=O)NCc1ccccc1
[1]
  IC50: 3.24 µM
[2]
  EC50: > 20 µM
[3]
  IC50: 5.2 µM
[14]
  IC50: 8500 nM
[4]
  IC50: > 50 µM

## O=C(/C=C/c1ccccc1)N[C@@H](CC1CCCCC1)C(=O)N[C@@H](C[C@@H]1CCNC1=O)C(=O)C(=O)NCc1ccccc1
[1]
  IC50: 1.69 µM
[5]
  EC50: 2.35 µM
[6]
  selectivity ratio: > 15
[22]
  EC50: 480 nM
[7]
  EC50: 2.77 µM
[8]
  CC50 at 72 h: 10.9 µM
[9]
  EC50: 0.64 µM
[10]
  selectivity ratio: > 15
[11]
  EC50: 0.4 nM
[2]
  EC50: 6.95 µM
[12]
  EC50: 5 µM
[13]
  selectivity ratio: > 15
[3]
  IC50: 0.95 µM
[14]
  IC50: 710 nM
[15]
  EC50: 2.1 µM
[16]
  EC50: 0.7 µM
[17]
  EC50: 1.4 µM
[4]
  IC50: 12.3 µM
[18]
  CC50 at 72 h: 17.3 µM
[21]
  EC50: 1800 nM
[19]
  CC50 at 48 h: 43 µM
[20]
  EC50: 3.7 µM

## CC(C)C[C@H](NC(=O)/C=C/c1ccccc1)C(=O)N[C@@H](C[C@@H]1CCNC1=O)C(=O)C(=O)NCc1ccccc1
[1]
  IC50: 13.8 µM
[5]
  EC50: > 10 µM
[22]
  EC50: 4440 nM
[7]
  EC50: 24 µM
[8]
  CC50 at 72 h: 103 µM
[9]
  EC50: 8.9 µM
[11]
  EC50: 4.6 nM
[2]
  EC50: > 10 µM
[12]
  EC50: 9.2 µM
[3]
  IC50: 3.82 µM
[14]
  IC50: 330 nM
[15]
  EC50: 14.2 µM
[16]
  EC50: 13.4 µM
[17]
  EC50: 7.2 µM
[4]
  IC50: 1.08 µM
[18]
  CC50 at 72 h: 115 µM
[21]
  EC50: 600 nM
[19]
  CC50 at 48 h: > 188 µM
[20]
  EC50: 72 µM
